PTEN del growth: suppresses growth of cells with PTEN deletion; HCT116 PTEN-null viability, CellTiter-Glo, 60 h; stronger effect = lower value; viability, % at 10 µM; 140,000 compounds, 1.2% hits; AID 827;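 active means viability at or below a set limit, 4 SD under the median of all tested compounds, cut at about 3.7% in these data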;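 further: PTEN knockout HCT116 line with beta catenin targeted HCT116 as companion control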
Lmaj promast: Leishmania major promastigote growth inhibition; Leishmania major promastigotes, resazurin fluorescence viability; inhibition, % at 10 µM; 200,000 compounds, 9% hits; AID 1063; in the data active means inhibition above about 50%;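 further: promastigotes grown with compound for 44 hours at 28 °C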
Dynein transport: blocks dynein driven cargo transport along microtubules; z-score, hits read low; 220,000 compounds, 0.47% hits; 3617.4 mouse cells, GR-EGFP nuclear translocation imaging; test concentration mostly 20 µM; stimulated with dexamethasone, 1 µM; stronger effect = lower value;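 active means plate z-score of nuclear minus cytoplasmic receptor signal below a set negative limit, without overly bright fluorescence or cell loss, cut at about -3.5 in these data, passing the limit was not always enough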;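 further: z-score of nuclear minus cytoplasmic ring GR-EGFP intensity difference per well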
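Also added: dexamethasone, 1.0 µM final. Medium: tet-free, stripped-serum medium. Detection: fixed, Hoechst-stained cells imaged at 10x for EGFP. Read-out: nuclear-to-cytoplasmic GR-EGFP distribution per well. Times: induction 48 h, compound 1 h, agonist 30 min.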
Autophagy HCS: modulators of autophagy | 190,000 compounds, 0.98% hits | MEF GFP-LC3 puncta imaging; test concentration mostly 10 µM | calls only at 10 µM (by protocol) | AID 463193;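 active means percentage of spot-positive cells more than 3 SD above its plate mean, without a fluorescence outlier flag or 80% toxicity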;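 further: spot-positive cell cutoff set from DMSO-treated cells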
bCat KO growth: beta-catenin-lacking colon tumor cell growth suppression. 140,000 compounds, 1.5% hits. viability, % at 10 µM. AID 818. HCT116 beta-catenin knockout viability, CellTiter-Glo, 60 h; stronger effect = lower value;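 active means viability at or under a set limit, the compound median less 4 SD, cut at about 6% in these data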;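 further: 0% = Hyamine 1622 control at 20 µM and 100% = untreated cell control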
* marks the source's active call; other numbers are inactive results; i = inactive; nt = not tested or not shown; + = active, no number. Shown are actives, neighbours in structure and some others; about 9.2% of the full set was active somewhere.

SMILES	PTEN del growth	Lmaj promast	Dynein transport	Autophagy HCS	bCat KO growth
COc1cc(OC)c(OC)cc1/C=N/NC(=S)NCCN1CCOCC1	nt	1.9	-0.317	+	nt
COc1ccc(Cl)cc1NC(=S)NNC(=O)c1cccnc1	nt	-2.7	0.993	+	nt
O=C(OCc1ccc2c(c1)OCO2)c1cccc(S(=O)(=O)N2CCCCC2)c1	95.7	55.5*	-0.686	i	91.6
CCOCCCNCc1ccc(OC)cc1	103.2	32.3	-0.867	i	94.2
CCOC(=O)/C(=C\c1ccc(OC(F)F)cc1)C1=Nn2c(nnc2-c2ccc(Cl)cc2)SC1	2.1*	100.4*	-2.59	i	1.4*
CCCCCCNC(=O)C(C#N)c1nc2ccccc2nc1N1CCOCC1 (stereo not given)	86.2	-5.8	0.963	i	88.1
C=CCO/N=C(/C)c1c(O)c(CC)c(-c2ccccc2)n(-c2ccccc2)c1=O	99.2	51.0*	-1.06	i	93.0
O=C(CCN1CCN(c2ccccc2)CC1)N/N=C/c1ccccc1O	nt	98.1*	-0.342	i	nt
CCOC(=O)c1[nH]c2c(c1-c1ccccc1)C(=O)CC(c1ccc(OCC)cc1)C2 (stereo not given)	87.7	1.0	-0.219	i	90.1
CCOC(=O)C(=O)NNc1ccccc1C	100.8	71.7*	0.0354	i	98.9
O=C(Nc1nnc(-c2ccncc2)s1)Nc1ccccc1F	nt	59.9*	-0.444	i	nt
Cc1ccc(C(=O)/C=C/c2ccc3c(c2)OCCO3)c(O)c1	nt	nt	-0.846	nt	nt
COc1cccc(/C=N/NC(=S)Nc2cccnc2)c1	nt	0.3	0.25	+	nt
CC(=C\c1ccccc1)/C=C1/SC(=S)N(CCC(=O)Nc2ccccn2)C1=O	nt	19.8	-0.907	+	nt
COc1ccccc1N1CCN(C(=O)C2CCC(Cn3c(=S)[nH]c4ccccc4c3=O)CC2)CC1 (stereo not given)	30.6	64.1*	-0.348	i	31.6
CS(=O)(=O)NNC(=O)c1sccc1OCc1ncc(C(F)(F)F)cc1Cl	nt	nt	-0.357	nt	nt
Cc1ccc(C2CC(c3ccccc3)=NN2c2ccccc2)o1 (stereo not given)	86.3	99.8*	-0.36	i	87.2
N=c1c2c(-c3ccccc3)c(-c3ccccc3)n(Cc3ccccc3)c2ncn1CCCn1ccnc1	2.0*	100.4*	-1.35	+	1.2*
COc1ccc2cc(CN(CCc3ccccc3)Cc3nnnn3CC3CCCO3)c(=O)[nH]c2c1 (stereo not given)	77.9	99.6*	-0.359	i	80.0
O=C(NC(NC1CCS(=O)(=O)C1)C(=O)c1cccs1)c1ccccc1 (stereo not given)	82.6	-4.6	-1.08	i	93.0
Cc1ccccc1C1=Nn2c(nnc2-c2ccco2)SC1	nt	nt	-0.595	nt	nt
CCN(CC)c1ccc(/C=C2\C(=O)N(c3ccc([N+](=O)[O-])cc3)N=C2N2CCOCC2)cc1	nt	-6.6	-0.286	i	nt
CCN(CC)c1ccc(C(=O)OCC(=O)NC(C)(C)C)cc1	nt	nt	-0.578	nt	nt
Cc1cc(-c2ccccc2)c2c3c(c(-c4ccccc4)n2n1)c(=O)n(C)c(=O)n3C	56.4	-5.1	0.324	+	62.2
CCOc1ccc(/C=C2/C(=O)N(c3ccc(OC)cc3)C(=S)N2CC(=O)OC)cc1OCC	52.2	24.0	-2.32	i	60.3
SMILES	PTEN del growth	Lmaj promast	Dynein transport	Autophagy HCS	bCat KO growth
CCOc1ccc(NC(=O)NC(=O)N(C(C)C)S(C)(=O)=O)cc1	nt	-6.3	-0.347	i	nt
Cc1ccc(NC(=O)CSc2nc(N)c3cc4c(nc3n2)CCCC4)cc1	66.5	93.1*	-0.252	i	66.7
COc1ccc(S(=O)(=O)c2cnc3ccccc3n2)cc1	nt	10.6	-0.29	i	nt
O=C(Nc1ccccc1)NC1CCN(Cc2ccccc2)CC1	nt	28.9	-0.795	i	nt
Cc1nn2c(N3CCN(C(=O)c4ccco4)CC3)cc(C(C)(C)C)nc2c1-c1ccccc1	7.0	57.0*	-0.264	i	3.8*
CCOc1cc(CNCc2cccs2)cc(Br)c1OCC	78.0	7.1	0.171	i	73.2
O=C(NCCc1c[nH]c2ccccc12)C(=O)NCC1OCCN1S(=O)(=O)c1ccc(Cl)cc1 (stereo not given)	59.7	54.2*	0.0225	i	60.4
CCOC(=O)c1c(C)n(C)c2ccc(O)c(CN3CCC(C)CC3)c12	39.2	61.3*	-0.506	i	39.2
CCOc1cc(CNCc2ccncc2)cc(Br)c1OCc1ccccc1F	37.1	91.6*	0.942	i	16.5
C=CCn1c(SCC(=O)c2[nH]c(C)c(C(=O)OCC)c2C)nc2scc(-c3ccc(OC)c(OC)c3)c2c1=O	0.8*	-2.4	-0.187	i	1.0*
COc1ccc2nc(NC(=O)CS(=O)(=O)Cc3ccccc3)sc2c1	nt	3.1	0.0941	+	nt
COc1ccccc1C(=O)NNC(=O)c1cccc(Cl)c1	nt	-4.2	-0.767	+	nt
COc1ccc(CNC(=O)C(c2ccco2)N(C(=O)CNS(=O)(=O)c2ccccc2)c2ccccc2C)cc1 (stereo not given)	68.6	46.8	-0.605	i	81.9
Oc1ccc(CCC2CCCCN2Cc2nc(C3CC3)no2)cc1 (stereo not given)	nt	-3.2	0.0998	i	nt
Cc1c(Cl)cccc1NC(=O)CCN1CCCCCC1	98.3	1.0	-0.34	i	92.6
C=CC(O)(C#CCN(CC)CC)c1ccccc1 (stereo not given)	50.9	-2.8	0.000963	i	70.9
Cc1cc(C(=O)CCl)c(C)n1CCc1ccccc1	nt	100.3*	-1.99	i	nt
O=C1CC(=C2c3ccccc3-c3ccccc32)C(=O)N1CCCCN1CCN(c2ccccc2)CC1	64.6	99.4*	-2.09	i	60.4
Fc1ccc(NCc2cccnc2)cc1	96.9	82.5*	3.07	i	106.3
COc1cc2c(cc1OC)C(c1ccc(-c3ccc(Cl)c(Cl)c3)o1)=NCC2	2.8*	70.8*	-0.352	i	4.1*
O=S(=O)(c1ccc(Cl)s1)N1CCN(C/C=C/c2ccccc2)CC1	78.8	82.8*	0.922	i	74.6
CCN(Cc1cnn(C)c1)C(=O)CC1C(=O)NCCN1Cc1cccc(OC)c1OC (stereo not given)	nt	-3.7	-0.411	i	nt
Cc1oc(-c2cccc(Cl)c2)nc1CN1CCCC(C(=O)NCCCN2CCOCC2)C1 (stereo not given)	79.0	100.5*	0.373	i	67.2
Cn1c(=O)cc(Nc2ccccc2)c2c(=O)n(-c3ccccc3)c(=O)n(-c3ccccc3)c21	nt	nt	-0.806	nt	nt
COC(=O)c1[nH]c(C)c(/C(O)=C2\C(=O)C(=O)N(CCN3CCOCC3)C2c2ccco2)c1C (stereo not given)	nt	nt	0.709	nt	nt
Cc1c(C(=O)O)sc(=S)n1-c1ccc(Cl)cc1	103.5	-9.2	-0.697	i	98.0
CC(C(=O)Nc1ccccc1Br)c1ccc([N+](=O)[O-])cc1 (stereo not given)	81.8	-2.8	0.418	i	83.4
COc1ccc(CNC(=O)C/C(C)=N/NC(=O)COc2cccc(C)c2)cc1	nt	-5.8	0.0318	i	nt
O=C(/C(=C/O)N=Nc1ccccc1)c1cccs1	nt	83.5*	-0.632	i	nt
O=C(CN1CCCCC1)Nc1ccccc1-c1ccccc1	89.7	7.2	0.113	i	87.1

Source: PubChem BioAssay (several laboratories)
